These results are taken from ChEMBL document CHEMBL1129236, “Synthesis and structure-activity relationships of phenylenebis(methylene)-linked bis-tetraazamacrocycles that inhibit human immunodeficiency virus replication. 2. Effect of heteroaromatic linkers on the activity of bicyclams” (J Med Chem, 1996).

As usually defined, the CC50 is the concentration at which the toxic effect on the cells reaches its halfway point. A lower CC50 goes with greater toxicity to the cells. In general, EC50 refers to the concentration needed to bring the measured effect to its halfway point. Low readings indicate an effect from little substance, high ones a need for much substance. The pKa is the pH at which an ionisable group is half protonated. Low readings indicate a stronger acid or weaker base, high ones a weaker acid or stronger base.

In one data set the test system is MT4. Kind of data set: Concentration required to reduce the viability of mock infected cells by 50%. The format is functional. The note with it: Homo sapiens. In outline: (§1)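 MT-4 cells were infected with HIV-1 (III_B) or HIV-2 (ROD) at MOI 0.01 (100 CCID₅₀), or mock-infected, run in parallel. Cells were exposed to various compound concentrations and grown 5 days, then viable cells were counted by MTT colorimetry. EC₅₀ protects 50% of infected cells from cytopathicity; CC₅₀ cuts mock-infected viability by 50%. Values are averages of several experiments.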

Data set [1] concerns Human immunodeficiency virus 2. The experiment in a line: Effective concentration against HIV-2(ROD) replication in MT-4 cells. The format is functional, organism-based. The note with it: Human immunodeficiency virus 2, MT4. The procedure, abridged:
as §1

Data set [2] relates to Human immunodeficiency virus 1. The experiment in a line: Effective concentration against HIV-1(IIIB) replication in MT-4 cells. It is filed as functional, organism-based. The note with it: Human immunodeficiency virus 1, MT4. The procedure, abridged:
as §1

Data set [3] is described as follows: pKa was reported. It is filed as physicochemical. In outline: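 Potentiometric titration: a 0.1 mM aqueous solution with 4 equiv HClO₄ at 25 °C, I = 0.1 M (NaClO₄), was titrated with 0.1 M NaOH. The electrode was calibrated with pH 4.00 and 7.00 buffers. UV spectra (400–200 nm, 1 cm path) were also taken at 0.17 mM across pH 1–7, with pH set by HClO₄ in 0.1 M NaClO₄.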

Regarding `c1cc(CN2CCCNCCNCCCNCC2)cc(CN2CCCNCCNCCCNCC2)n1`, it took 17000 nM to reach half-maximal cytotoxicity in the data set on MT4 (CC50). The EC50 in data set [1] and in data set [2] was 16400 nM each time.

With `c1ccc(-c2cc(CN3CCCNCCNCCCNCC3)cc(CN3CCCNCCNCCCNCC3)n2)cc1`, the CC50 in the data set on MT4 was over 203000 nM. In addition, the EC50 in data set [1] was 20 nM; in data set [2], 39.8 nM.

The molecule `c1ncc(CN2CCCNCCNCCCNCC2)nc1CN1CCCNCCNCCCNCC1` registered a CC50 with MT4 of over 203000 nM. The EC50 in data set [1] amounted to 17.4 nM; in data set [2] it was 26.1 nM.

Consider `c1cc(CN2CCCNCCNCCCNCC2)ncc1CN1CCCNCCNCCCNCC1`, for which the CC50 in the data set on MT4 stood at 18000 nM. The values for the EC50 in data set [1] and in data set [2] were 2190 nM and 908 nM, respectively.

In the case of `c1nc(CN2CCCNCCNCCCNCC2)cnc1CN1CCCNCCNCCCNCC1`, the CC50 in the data set with MT4 was over 203000 nM. Besides, the EC50 was 106000 nM in data set [1] and 139000 nM in data set [2].

In turn, `c1cc(CN2CCCNCCNCCCNCC2)nc(CN2CCCNCCNCCCNCC2)c1` registered a cytotoxic concentration (CC50) in the data set with MT4 of over 409000 nM. In addition, the results for the EC50 in data set [1] and in data set [2] were 65.4 nM and 24.5 nM, respectively.

In turn, `c1ncc(CN2CCCNCCNCCCNCC2)cc1CN1CCCNCCNCCCNCC1` had a CC50 with MT4 of over 395000 nM. In addition, the figures for the EC50 in data set [1] and in data set [2] were 71 nM and 31.6 nM, respectively.

For the molecule `c1cc(CN2CCCNCCNCCCNCC2)cc(CN2CCCNCCNCCCNCC2)c1`, the cytotoxic concentration (CC50) with MT4 is over 421000 nM.

Molecule `O=C(O)c1cc(CN2CCCNCCNCCCNCC2)ccc1CN1CCCNCCNCCCNCC1` displayed a CC50 with MT4 of over 200000 nM. Moreover, the EC50 in data set [1] and in data set [2] was over 200000 nM in each case.

In data set [3], `c1ccc(C2CCNCCNCCCNCCN2)nc1` (centres undefined) registered a pKa of under 3.

For the molecule `O=C(O)c1cc(CN2CCCNCCNCCCNCC2)cc(CN2CCCNCCNCCCNCC2)c1`, in the data set on MT4, the half-maximal cytotoxic concentration (CC50) is over 200000 nM. Also, the EC50 in data set [1] and in data set [2] was over 203000 nM in each case.

Turning to `c1ccc2c(CN3CCCNCCNCCCNCC3)cc(CN3CCCNCCNCCCNCC3)nc2c1`, the CC50 in the data set with MT4 was over 419000 nM. The figures for the EC50 in data set [1] and in data set [2] were 4270 nM and 3770 nM, respectively.

For the molecule `COC(=O)c1cc(CN2CCCNCCNCCCNCC2)ccc1CN1CCCNCCNCCCNCC1`, the half-maximal cytotoxic concentration (CC50) in the data set on MT4 was over 198000 nM. Also, the EC50 in data set [1] stood at 590 nM; in data set [2], 682 nM.

Consider `c1ccc(-c2cc(CN3CCCNCCNCCCNCC3)cc(CN3CCCNCCNCCCNCC3)c2)cc1`, for which the CC50 in the data set with MT4 is over 198000 nM.

Take `Nc1cc(CN2CCCNCCNCCCNCC2)cc(CN2CCCNCCNCCCNCC2)c1`: the CC50 in the data set on MT4 was over 194000 nM. Moreover, the EC50 in data set [1] stood at 39 nM; in data set [2], 46.8 nM.

`c1ccc2c(CN3CCCNCCNCCCNCC3)cc(CN3CCCNCCNCCCNCC3)cc2c1`: the CC50 in the data set with MT4 was found to be 207000 nM. Moreover, the EC50 in data set [1] stood at 78.6 nM; in data set [2], 157 nM.

Turning to `c1ccc(CCC2CNCCNCCCNCCNC2)nc1`, the pKa in data set [3] amounted to 5.32.

In data set [3], `Oc1cccnc1C1CCNCCNCCCNCCN1` (centres undefined) displayed a pKa of 3.6.

Molecule `Nc1cc(CN2CCCNCCNCCCNCC2)ccc1CN1CCCNCCNCCCNCC1` yielded a CC50 in the data set on MT4 of over 179000 nM. Moreover, the figures for the EC50 in data set [1] and in data set [2] were 93.4 nM and 187 nM, respectively.

In the data set on MT4, `c1cc(CN2CCCNCCNCCCNCC2)ccc1CN1CCCNCCNCCCNCC1` [PLERIXAFOR] returned a CC50 of over 421000 nM. For the same molecule, the EC50 in data set [1] came to 5.9 nM.
